This is an account of results in ChEMBL document CHEMBL1145056, “Structure-activity relationships of novel cyclic alpha-MSH/beta-MSH hybrid analogues that lead to potent and selective ligands for the human MC3R and human MC5R” (J Med Chem, 2003).

Positions of bridges follow the written chain, without caps; N, C: chain ends. Non-standard residues stand in square brackets, D forms with d. Residues, ends and D or L forms follow the SMILES beside them. d2Nal = N[C@H](Cc1ccc2ccccc2c1)C(=O)O

Experiment [1] addresses T1, Melanocortin receptor 3 (Homo sapiens, UniProt P41968). Put plainly: (§1) Effective concentration of peptide at 50% maximal cAMP generation. It is filed as functional. A digest of the protocol: (§2)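 Receptor-transfected human MCR HEK293 cells were seeded at 50 000 cells/well 48 h before the assay. The reaction was stopped with ice-cold Tris/EDTA, and lysates were boiled 15 min. cAMP was measured by competitive binding kit.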

Experiment [2] has as its target T2, Melanocortin receptor 5 (Homo sapiens, UniProt P33032). Nature of the experiment: (§3) Effective concentration of peptide at 50% maximal cAMP generation (10e-10 to 10e-4 M). The format is functional. In short, it runs like this:
(§4)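 Receptor-transfected human MCR HEK293 cells were seeded at 50 000 cells/well 48 h before the assay. Cells were preincubated in EBSS with 0.5 mM IBMX for 1 min at 37 °C, then exposed to peptide (10^-10 to 10^-4 M) for 3 min at 37 °C. The reaction was stopped with ice-cold Tris/EDTA, and lysates were boiled 15 min. cAMP was measured by competitive binding kit.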

Experiment [3] deals with T2, Melanocortin receptor 5. Put plainly: Inhibition of human melanocortin 5 receptor.
Experiment [4] addresses T3, Melanocortin receptor 4 (Homo sapiens, UniProt P32245). The experiment is described as §1. The format is functional.
The target of experiment [5] is T3, Melanocortin receptor 4. Put plainly: Inhibition of human melanocortin 4 receptor.
For experiment [6], the target named is T1, Melanocortin receptor 3. Put plainly: Inhibition of human Melanocortin 3 receptor.
In experiment [7] the target is T2, Melanocortin receptor 5. The experiment is described as §1. The format is functional. A digest of the protocol:
as §2

In experiment [8] the target is T3, Melanocortin receptor 4. Described as §3. It is filed as functional. In short, it runs like this: as §4
For experiment [9], the target named is T3, Melanocortin receptor 4. Put plainly: Inhibitory activity against human melanocortin receptor human Melanocortin 4 receptor was determined. In short, it runs like this:
(§5)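 Whole-cell competition binding in HEK293 cells stably transfected with human MCRs (CMVneo vector), 50 000 cells/well seeded 48 h before. Binding buffer: MEM, 25 mM HEPES pH 7.4, 0.2% BSA, 1,10-phenanthroline, leupeptin, bacitracin. Cells were incubated with unlabeled peptide (10^-10 to 10^-4 M) and 0.1386 nM [125I-Tyr2]-[Nle4,D-Phe7]α-MSH for 40 min at 37 °C, then washed, lysed (NaOH/Triton X-100) and gamma-counted.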

In experiment [10] the target is T2, Melanocortin receptor 5. Nature of the experiment: Inhibitory activity against human melanocortin receptor human Melanocortin 5 receptor was determined. A digest of the protocol:
as §5

In experiment [11] the target is T1, Melanocortin receptor 3. Put plainly: Inhibitory activity against human Melanocortin 3 receptor was determined. In short, it runs like this:
as §5

T2 sequence (P33032 whole entry): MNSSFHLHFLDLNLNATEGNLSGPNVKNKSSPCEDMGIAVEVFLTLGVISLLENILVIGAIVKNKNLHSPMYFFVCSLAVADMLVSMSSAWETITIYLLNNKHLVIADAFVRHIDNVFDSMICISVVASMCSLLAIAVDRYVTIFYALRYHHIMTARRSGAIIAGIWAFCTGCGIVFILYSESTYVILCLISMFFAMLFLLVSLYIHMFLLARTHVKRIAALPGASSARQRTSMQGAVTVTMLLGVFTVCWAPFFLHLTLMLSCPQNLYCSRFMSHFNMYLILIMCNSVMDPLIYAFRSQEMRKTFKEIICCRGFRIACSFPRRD
T1 sequence (P41968 whole entry): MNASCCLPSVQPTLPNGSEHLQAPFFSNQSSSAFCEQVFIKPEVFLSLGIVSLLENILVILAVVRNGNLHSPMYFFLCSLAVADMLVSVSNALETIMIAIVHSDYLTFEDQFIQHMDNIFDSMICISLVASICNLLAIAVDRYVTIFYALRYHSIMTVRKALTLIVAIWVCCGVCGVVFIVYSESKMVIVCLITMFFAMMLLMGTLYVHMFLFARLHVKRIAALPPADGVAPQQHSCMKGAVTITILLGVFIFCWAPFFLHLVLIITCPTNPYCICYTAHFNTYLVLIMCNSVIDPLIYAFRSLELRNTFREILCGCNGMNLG
T3 sequence (P32245 whole entry): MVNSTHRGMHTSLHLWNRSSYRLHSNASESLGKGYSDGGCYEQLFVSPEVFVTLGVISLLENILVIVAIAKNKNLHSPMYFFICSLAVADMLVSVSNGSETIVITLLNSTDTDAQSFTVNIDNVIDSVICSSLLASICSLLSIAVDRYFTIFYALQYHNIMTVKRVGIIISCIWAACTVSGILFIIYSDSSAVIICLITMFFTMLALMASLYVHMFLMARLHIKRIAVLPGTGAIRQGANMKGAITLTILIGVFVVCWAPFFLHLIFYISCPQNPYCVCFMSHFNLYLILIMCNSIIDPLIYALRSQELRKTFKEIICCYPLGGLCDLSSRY

By EC50 is commonly meant the concentration needed to bring the measured effect to its halfway point. For orientation: IC50 means the midpoint of a concentration-inhibition curve. As for `CC(=O)N[C@@H]1CSSC[C@@H](C(=O)N2CCC[C@H]2C(=O)N2CCC[C@H]2C(=O)N[C@@H](CCCCN)C(=O)N[C@@H](CC(=O)O)C(N)=O)NC(=O)[C@H](Cc2c[nH]c3ccccc23)NC(=O)[C@H](CCCN=C(N)N)NC(=O)[C@@H](Cc2ccc3ccccc3c2)NC(=O)[C@H](Cc2c[nH]cn2)NC(=O)[C@H](CCC(=O)O)NC1=O`, the EC50 is more than 10 µM in experiment [1], 0.88 µM in experiment [2] and more than 10 µM in experiment [4]. For the same molecule, the figures for the IC50 in [3], in experiment [5] and in experiment [6] were 26 µM, 3.7 µM and 0.2 µM, respectively.
For the molecule `CC(=O)N[C@H]1CSSC[C@@H](C(=O)N2CCC[C@H]2C(=O)N2CCC[C@H]2C(=O)N[C@@H](CCCCN)C(=O)N[C@@H](CC(=O)O)C(N)=O)NC(=O)[C@H](Cc2c[nH]c3ccccc23)NC(=O)[C@H](CCCNC(=N)N)NC(=O)[C@@H](Cc2ccc3ccccc3c2)NC(=O)[C@@H]2CCCN2C(=O)[C@H](CCC(=O)O)NC1=O`, the EC50 in experiment [1], in [7] and in experiment [8] was more than 10 µM each time. In addition, the values for the IC50 in experiment [3], in [5] and in experiment [6] were 97 µM, 17 µM and 0.031 µM, respectively.
As to `CC(=O)N[C@H]1CSSC[C@H](C(=O)N2CCC[C@H]2C(=O)N2CCC[C@H]2C(=O)N[C@@H](CCCCN)C(=O)N[C@@H](CC(=O)O)C(N)=O)NC(=O)[C@H](Cc2c[nH]c3ccccc23)NC(=O)[C@H](CCCN=C(N)N)NC(=O)[C@@H](Cc2ccc3ccccc3c2)NC(=O)[C@H](Cc2c[nH]cn2)NC(=O)[C@H](CCC(=O)O)NC1=O`, the EC50 in experiment [1], in experiment [7] and in [4] was more than 10 µM throughout. Also, the IC50 in experiment [3] worked out at 15 µM; in experiment [5] it was 40 µM; in experiment [6], 2.9 µM.
`CC(=O)N[C@H]1CSSC[C@H](C(=O)N2CCC[C@H]2C(=O)N2CCC[C@H]2C(=O)N[C@@H](CCCCN)C(=O)N[C@@H](CC(=O)O)C(N)=O)NC(=O)[C@H](Cc2c[nH]c3ccccc23)NC(=O)[C@H](CCCNC(=N)N)NC(=O)[C@@H](Cc2ccccc2)NC(=O)[C@H](Cc2c[nH]cn2)NC(=O)[C@H](CCC(=O)O)NC1=O`: the EC50 in experiment [1], in experiment [7] and in [4] was more than 10 µM each time. The IC50 was 0.01 µM in [3], more than 10 µM in experiment [5] and 5.6 µM in experiment [6].
In the case of `CC(=O)N[C@H]1CSSC[C@@H](C(=O)N2CCC[C@H]2C(=O)N2CCC[C@H]2C(=O)N[C@@H](CCCCN)C(=O)N[C@@H](CC(=O)O)C(N)=O)NC(=O)[C@H](Cc2c[nH]c3ccccc23)NC(=O)[C@H](CCCNC(=N)N)NC(=O)[C@@H](Cc2ccccc2)NC(=O)[C@@H]2CCCN2C(=O)[C@H](CCC(=O)O)NC1=O`, the EC50 was 0.401 µM in experiment [1], 0.38 µM in [2] and more than 10 µM in experiment [4]. The IC50 in experiment [3] is 0.2 µM; in experiment [5], 3.3 µM; in experiment [6] it was more than 1 µM.
`CC(=O)N[C@@H]1C(=O)N[C@@H](CCC(=O)O)C(=O)N[C@@H](Cc2c[nH]cn2)C(=O)N[C@H](Cc2ccc3ccccc3c2)C(=O)N[C@@H](CCCN=C(N)N)C(=O)N[C@@H](Cc2c[nH]c3ccccc23)C(=O)N[C@H](C(=O)N2CCC[C@H]2C(=O)N2CCC[C@H]2C(=O)N[C@@H](CCCCN)C(=O)N[C@@H](CC(=O)O)C(N)=O)CSSC1(C)C`: the concentration for a half-maximal effect (EC50) in experiment [1], in [7] and in [4] was more than 10 µM in each case. The 50% inhibitory concentration (IC50) in experiment [3] is 0.094 µM; in experiment [5], 0.75 µM; in experiment [6], 0.003 µM.
Regarding `CC(=O)N[C@@H]1C(=O)N[C@@H](CCC(=O)O)C(=O)N[C@@H](Cc2c[nH]cn2)C(=O)N[C@H](Cc2ccccc2)C(=O)N[C@@H](CCCN=C(N)N)C(=O)N[C@@H](Cc2c[nH]c3ccccc23)C(=O)N[C@H](C(=O)N2CCC[C@H]2C(=O)N2CCC[C@H]2C(=O)N[C@@H](CCCCN)C(=O)N[C@@H](CC(=O)O)C(N)=O)CSSC1(C)C`, the EC50 in experiment [1] is 0.0028 µM; in experiment [7], more than 10 µM; in experiment [4], 0.0063 µM. The figures for the half-inhibitory concentration (IC50) in [3], in experiment [5] and in experiment [6] were 27 µM, 1.1 µM and 0.43 µM, respectively.
Turning to `CC(=O)N[C@@H]1CSSC[C@@H](C(=O)N2CCC[C@H]2C(=O)N2CCC[C@H]2C(=O)N[C@@H](CCCCN)C(=O)N[C@@H](CC(=O)O)C(N)=O)NC(=O)[C@H](Cc2c[nH]c3ccccc23)NC(=O)[C@H](CCCNC(=N)N)NC(=O)[C@@H](Cc2ccccc2)NC(=O)[C@H](Cc2c[nH]cn2)NC(=O)[C@H](CCC(=O)O)NC1=O`, the half-maximal effective concentration (EC50) in experiment [1], in [7] and in experiment [4] was more than 10 µM each time. Further, the figures for the IC50 in experiment [3], in experiment [5] and in experiment [6] were 0.073 µM, 37 µM and 0.62 µM, respectively.
`CC(=O)N[C@H]1CC(=O)NCCCC[C@@H](C(=O)N2CCC[C@H]2C(=O)N2CCC[C@H]2C(=O)N[C@@H](CCCCN)C(=O)N[C@@H](CC(=O)O)C(N)=O)NC(=O)[C@H](Cc2c[nH]c3ccccc23)NC(=O)[C@H](CCCNC(=N)N)NC(=O)[C@@H](Cc2ccccc2)NC(=O)[C@H](Cc2c[nH]cn2)NC(=O)[C@H](CCC(=O)O)NC1=O`: the EC50 in [1], in experiment [7] and in [4] was more than 10 µM each time. In addition, the IC50 in [3] is more than 10 µM; in [5], more than 10 µM; in [6], more than 1 µM.
By Ki is commonly meant a dissociation constant, usually derived from enzyme kinetics or from competition with a known ligand. A low value points to tighter binding. Regarding `CC(=O)N[C@H]1CSSC[C@@H](C(=O)N2CCC[C@H]2C(=O)N2CCC[C@H]2C(=O)N[C@@H](CCCCN)C(=O)N[C@@H](CC(=O)O)C(N)=O)NC(=O)CNC(=O)[C@H](Cc2c[nH]c3ccccc23)NC(=O)[C@H](CCCNC(=N)N)NC(=O)[C@@H](Cc2ccc3ccccc3c2)NC(=O)[C@H](Cc2c[nH]cn2)NC(=O)[C@H](CCC(=O)O)NC1=O` (Ac-CEH[d2Nal]RWGCPPKD-NH2; disulfide 1-8), the Ki worked out at 0.0031 µM in [9], 0.694 µM in [10] and 0.054 µM in [11].
For the molecule `CC(=O)N[C@H]1CSSC[C@@H](C(=O)N2CCC[C@H]2C(=O)N2CCC[C@H]2C(=O)N[C@@H](CCCCN)C(=O)N[C@@H](CC(=O)O)C(N)=O)NC(=O)[C@H](Cc2c[nH]c3ccccc23)NC(=O)[C@H](CCCN=C(N)N)NC(=O)[C@@H](Cc2ccc3ccccc3c2)NC(=O)[C@H](Cc2c[nH]cn2)NC(=O)[C@H](CCC(=O)O)NC1=O`, the figures for the 50% effective concentration (EC50) in experiment [1], in experiment [7] and in experiment [4] were more than 10 µM, 0.19 µM and 0.0061 µM, respectively. In addition, the IC50 in experiment [3] is 0.18 µM; in experiment [5] it was 0.0034 µM; in [6], 0.13 µM.
